STAT1 blocker – STAT1 signaling inhibition; NIH 3T3 STAT1-luciferase reporter, IFN-gamma, luminescence; AID 920; hit rate 0.35% among 200,000; inhibition, % at 5.5 µM;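 active means inhibition above a set limit, the mean inhibition across all tested compounds plus 3 SD, cut at about 34% in these data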;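 further: 0% = IFN-gamma with DMSO and 100% = IFN-gamma with 300 µM nifuroxazide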
STAT3 inh – STAT3 signaling inhibition; U3A cells, IL-6 STAT3-luciferase reporter, luminescence; host cell line lacks STAT1; inhibition, % at 5.5 µM; hit rate 0.89% among 190,000;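 active means inhibition above the mean inhibition across all screened compounds plus 3 SD, cut at about 44% in these data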;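 further: 0% = DMSO only wells and 100% = 100 µM nifuroxazide control wells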
STAT3 act – activators of IL-6 induced STAT3 signaling | U3A cells, IL-6 STAT3-luciferase reporter, luminescence; 100% = signal with IL-6 EC80 alone | hit rate 0.91% among 190,000 | activation (% of control), % at 5.6 µM;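 active means activation above the screen-wide mean of compound activation plus 3 SD, cut at about 130% in these data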;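 further: 0% = background luminescence of wells with medium and substrate only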
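Detection: reporter luminescence signal / Assay system: STAT1-lacking human U3A cells, STAT3 luciferase reporter / Incubation: compound pre-incubation 1 h before IL-6, then 6 h stimulation at 37 °C / Control set: IL-6-only high control / Read-out: % activation relative to IL-6 control / Probe or stimulus: Interleukin-6, 33 ng/mL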
NF-kB neuron act – raises NF-kB expression in human neuronal cells | NF-kB reporter expression; hits give high values | fold change at 12.5 µM | hit rate 1.6% among 190,000; in the data active means fold change above about 3.3
STAT1 activator – STAT1 signaling activation; NIH 3T3 STAT1-luciferase reporter, IFN-gamma, luminescence; 100% = IFN-gamma alone, no compound; activation (% of control), % at 5.5 µM; hit rate 2.6% among 200,000; AID 932;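 active means activation above the screen-wide mean activation plus 3 SD, cut at about 130% in these data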;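 further: raw ratio to IFN-gamma control signal so 100% means no change and 0% no light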
APP 5'UTR act – APP 5'UTR luciferase reporter activation; SH-SY5Y APP 5'UTR luciferase reporter, luminescence; zero percent = DMSO vehicle wells; activation, % at 2 µM; hit rate 1% among 190,000; AID 1276;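 active means activation above a set limit, based on mean plus 3 SD of controls, cut at about 140% in these data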
STAT1 activ conf – confirmation of STAT1 signaling activators; activation (% of control), % at 5.7 µM; shares compounds with STAT1 activator; hit rate 97% among 1,200; NIH 3T3 STAT1-luciferase reporter, IFN-gamma potentiation, luminescence; 100% = IFN-gamma EC80 alone, no compound;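 active means activation above a set limit carried over from the earlier primary STAT1 screen, cut at about 140% in these data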;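 further: simple ratio to median IFN-gamma plus DMSO wells so 0% means no light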
NFkB act – activates NF-kappaB, counter-screen to STAT1 activators | shares compounds with STAT1 activator | hit rate 43% among 1,200 | activation (% of control), % at 5.7 µM | HEK293T NF-kB luciferase reporter, TNF-alpha stimulated, luminescence; 100% = TNF-alpha with vehicle only | AID 1306;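 active means activation above the mean of solvent-only control wells plus 3 SD, set per campaign, cut at about 130% in these data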;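 further: TNF-alpha given at a submaximal dose yielding about 80% of full reporter signal; values are well signal over median control so 100% means no change and 0% no light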
STAT3 act STAT1c – activates human STAT3, counter-screen to STAT1 activators. activation (% of control), % at 5.7 µM. U3A cells STAT3-luciferase reporter, IL-6, luminescence; cells lack STAT1; 100 = IL-6 alone, no compound effect. hit rate 46% among 1,200. AID 1316. shares compounds with STAT1 activator;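 active means activation above the solvent-only control well mean plus 3 SD, set per plate batch, cut at about 110% in these data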;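 further: 0% = no luminescence and 100% = median IL-6 plus DMSO wells; higher means more STAT3 reporter activation so hits are non-selective activators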
* = called active by the depositor. Rows were chosen to be rich in hits. Some 5.1% of all compounds tested hit in one or more screens of this group.

Results for COc1ccc2nc(-c3ccccc3)[nH]c2c1 ?
STAT1 blocker: -45.3; STAT3 inh: 34.3; STAT3 act: 73.8; NF-kB neuron act: 5.54*; STAT1 activator: 153.3*; APP 5'UTR act: 177.9*; STAT1 activ conf: 198.7*; NFkB act: 123.6; STAT3 act STAT1c: 104.3

What do the screens show for `COCCCN(C(C)=O)c1nc(-c2ccc(OC)cc2)cs1`?
STAT1 blocker: -60.9; STAT3 inh: -4.4; STAT3 act: 108.6; NF-kB neuron act: 2.13; STAT1 activator: 155.5*; APP 5'UTR act: 7.5; STAT1 activ conf: 144.5*; NFkB act: 100.3; STAT3 act STAT1c: 111.7*

Results for Cc1ccc(C(=O)C(C)OC(=O)c2ccccc2[N+](=O)[O-])cc1 (stereo not drawn) ?
STAT1 blocker: -90.7; STAT3 inh: -14.0; STAT3 act: 109.5; NF-kB neuron act: 9.63*; STAT1 activator: 180.7*; APP 5'UTR act: 172.9*; STAT1 activ conf: 213.4*; NFkB act: 132.8; STAT3 act STAT1c: 127.3*

How did O=C(Nc1ccc2c(c1)OCCO2)c1cccc2nc3ccccc3nc12 do in these assays?
STAT1 blocker: -8.3; STAT3 inh: 33.8; STAT3 act: 79.3; NF-kB neuron act: 0.52; STAT1 activator: 107.4; APP 5'UTR act: -45.7

How did COC(=O)c1ccc(/C=C(\C#N)c2ccccn2)cc1 do in these assays?
STAT1 blocker: -114.0; STAT3 inh: -3.3; STAT3 act: 104.1; NF-kB neuron act: 6.98*; STAT1 activator: 204.4*; APP 5'UTR act: 147.9*; STAT1 activ conf: 225.2*; NFkB act: 158.4*; STAT3 act STAT1c: 107.1

Results for Cc1nc(N)sc1N=Nc1ccc(Br)cc1 ?
STAT1 blocker: -63.0; STAT3 inh: -16.7; STAT3 act: 115.1; NF-kB neuron act: 7.18*; STAT1 activator: 158.0*; APP 5'UTR act: 121.6; STAT1 activ conf: 213.7*; NFkB act: 161.9*; STAT3 act STAT1c: 123.1*

What do the screens show for `Brc1ccccc1OCCCn1cnc2ccccc21`?
STAT1 blocker: -78.6; STAT3 inh: -2.4; STAT3 act: 101.9; NF-kB neuron act: 6.73*; STAT1 activator: 157.6*; APP 5'UTR act: 73.3; STAT1 activ conf: 185.5*; NFkB act: 137.8*; STAT3 act STAT1c: 107.5

What do the screens show for `CCSc1ncc(/C=N/Nc2ccc([N+](=O)[O-])cc2)n1C`?
STAT1 blocker: -68.3; STAT3 inh: 6.2; STAT3 act: 99.9; NF-kB neuron act: 1.8; STAT1 activator: 162.4*; APP 5'UTR act: 89.8; STAT1 activ conf: 196.3*; NFkB act: 149.3*; STAT3 act STAT1c: 102.2

Results for C=CCSc1nnc(CNC(=O)c2ccc(Cl)cc2)n1CC ?
STAT1 blocker: -8.4; STAT3 inh: 12.1; STAT3 act: 98.3; NF-kB neuron act: 1.55; STAT1 activator: 106.0; APP 5'UTR act: 5.4

What do the screens show for `CC(=O)Nc1cccc(-c2csc(Nc3cc(C)ccn3)n2)c1`?
STAT1 blocker: -57.6; STAT3 inh: -4.2; STAT3 act: 110.3; NF-kB neuron act: 2.4; STAT1 activator: 151.6*; APP 5'UTR act: 138.4*; STAT1 activ conf: 174.3*; NFkB act: 129.8; STAT3 act STAT1c: 114.7*

How did CCCSc1ncnc2c1oc1ccccc12 do in these assays?
STAT1 blocker: -19.6; STAT3 inh: 12.0; STAT3 act: 91.3; NF-kB neuron act: 1.47; STAT1 activator: 117.9; APP 5'UTR act: -3.5

What do the screens show for `COc1ccc(CC(=O)Nc2ccc(OC)nc2)cc1`?
STAT1 blocker: 4.7; STAT3 inh: -5.6; STAT3 act: 111.0; NF-kB neuron act: 1.08; STAT1 activator: 94.3; APP 5'UTR act: 2.2

What do the screens show for `O=c1c2c(-c3cccs3)csc2ncn1-c1ccc(Br)cc1`?
STAT1 blocker: 2.5; STAT3 inh: -0.1; STAT3 act: 103.6; NF-kB neuron act: 0.74; STAT1 activator: 97.8; APP 5'UTR act: -8.7

What do the screens show for `CC(C)NC(=O)NC(=O)COC(=O)c1cccc(OC(F)F)c1`?
STAT1 blocker: 0.1; STAT3 inh: 7.0; STAT3 act: 99.8; NF-kB neuron act: 1.17; STAT1 activator: 98.5; APP 5'UTR act: -11.8

What do the screens show for `COc1ccc(N=Cc2sc(O)c3ccccc23)cc1`?
STAT1 blocker: -81.8; STAT3 inh: -1.0; STAT3 act: 103.1; NF-kB neuron act: 13.1*; STAT1 activator: 172.8*; APP 5'UTR act: 213.8*; STAT1 activ conf: 331.3*; NFkB act: 154.3*; STAT3 act STAT1c: 103.8

Results for Clc1ccc(-n2nnc(-c3cccnc3)n2)cc1Cl ?
STAT1 blocker: -61.8; NF-kB neuron act: 2.31; STAT1 activator: 159.3*; APP 5'UTR act: 51.2; STAT1 activ conf: 149.2*; NFkB act: 125.2; STAT3 act STAT1c: 107.8

How did O=C(Nc1cccc(Cl)c1)c1cnn2cccnc12 do in these assays?
STAT1 blocker: -59.4; STAT3 inh: -24.4; STAT3 act: 123.2; NF-kB neuron act: 3.69*; STAT1 activator: 157.1*; APP 5'UTR act: 87.1; STAT1 activ conf: 177.9*; NFkB act: 130.3; STAT3 act STAT1c: 122.8*

Results for COc1ccc(NC(=O)/C(Cl)=C(/Cl)S(=O)Cc2ccc(Cl)cc2)cn1 (stereo not drawn) ?
STAT1 blocker: -202.4; STAT3 inh: 26.0; STAT3 act: 79.3; NF-kB neuron act: 0.18; STAT1 activator: 291.5*; APP 5'UTR act: -95.9; STAT1 activ conf: 278.2*; NFkB act: 46.9; STAT3 act STAT1c: 101.0

What do the screens show for `CC(OC(=O)C1CC1)C(=O)Nc1ccc([N+](=O)[O-])cc1Cl` (stereo not drawn)?
STAT1 blocker: -7.5; STAT3 inh: 11.6; STAT3 act: 92.3; NF-kB neuron act: 1.27; STAT1 activator: 106.9; APP 5'UTR act: 8.1

How did O=C(Nc1nc(-c2ccc(F)c(F)c2)cs1)c1ccc(OCC2CCCO2)cc1 (stereo not drawn) do in these assays?
STAT1 blocker: -11.0; STAT3 inh: 0.7; STAT3 act: 95.3; NF-kB neuron act: 0.99; STAT1 activator: 110.0; APP 5'UTR act: 24.4

How did O=C1c2ccccc2NC(c2ccc(O)cc2)N1/N=C/c1ccc(O)cc1 (stereo not drawn) do in these assays?
STAT1 blocker: -24.7; STAT3 inh: -18.0; STAT3 act: 112.5; NF-kB neuron act: 1.63; STAT1 activator: 121.9; APP 5'UTR act: 12.2

What do the screens show for `O=C(Cc1ccccc1F)NCC(c1ccco1)N1CCCCC1` (stereo not drawn)?
STAT1 blocker: 4.8; STAT3 inh: -3.0; STAT3 act: 107.0; NF-kB neuron act: 1.18; STAT1 activator: 97.1; APP 5'UTR act: 15.1
